According to ChEMBL document CHEMBL2331092, “Bioactive sesterterpenoids from a Korean sponge Monanchora sp” (J Nat Prod, 2013):

Legend:
Format in all cases: functional, cell-based
A498 = assay: Cytotoxicity against human A498 cells assessed as inhibition of cell viability after 6 days by MTT assay; conditions: A498, 144 h
How it was run: (§1)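 Temsirolimus, sunitinib, gemcitabine and 5-fluorouracil served as positive controls.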

[1] = Cytotoxicity against human MiaPaCa cells assessed as inhibition of cell viability after 6 days by MTT assay; conditions: MIA PaCa-2, 144 h; how it was run: as §1
PANC-1 = assay: Cytotoxicity against human PANC1 cells assessed as inhibition of cell viability after 6 days by MTT assay; conditions: PANC-1, 144 h; how it was run: as §1
ACHN = assay: Cytotoxicity against human ACHN cells assessed as inhibition of cell viability after 6 days by MTT assay; conditions: 144 h; how it was run: as §1

SMILES	IC50 (A498)	IC50 [1]	IC50 (PANC-1)	IC50 (ACHN)
CC(=O)O[C@@H]1C[C@@H]2C(CO)=C[C@]3(C=C(C)C[C@@H](/C=C(\C)C/C=C/C(C)(C)OO)O3)O[C@@H]2C=C1C [PHORBAKETAL F]	> 50 µM	> 50 µM	> 50 µM	> 50 µM
CC1=C[C@]2(C=C(CO)[C@H]3CC(=O)C(C)=C[C@H]3O2)O[C@H](/C=C(\C)CCC(=O)C(C)C)C1 [PHORBAKETAL E]	12.5 µM	16.7 µM	25.3 µM	18 µM
C=C(C[C@H](O)/C=C(\C)CC/C=C(\C)CCC=C(C)C)[C@H]1CC(=O)C(C)=C[C@H]1O [PHORBIN A]	4.9 µM	5.2 µM	7.8 µM	10 µM
CC(C)=CCC/C(C)=C/[C@@H]1CC(C)=C[C@]2(C=C(C=O)[C@H]3C[C@@H](O)C(C)=C[C@H]3O2)O1 [PHORBAKETAL H]	9.8 µM	> 50 µM	> 50 µM	> 50 µM
CC(=O)O[C@H]1C[C@@H]2C(CO)=C[C@]3(C=C(C)C[C@@H](/C=C(\C)C/C=C/C(C)(C)OO)O3)O[C@@H]2C=C1C [PHORBAKETAL G]	> 50 µM	> 50 µM	> 50 µM	> 50 µM
CCN(CC)CCNC(=O)c1c(C)[nH]c(/C=C2\C(=O)Nc3ccc(F)cc32)c1C [SUNITINIB]				2.5 µM
CC(=O)O[C@H]1C[C@@H]2C(C=O)=C[C@]3(C=C(C)C[C@@H](/C=C(\C)CCC=C(C)C)O3)O[C@@H]2C=C1C [PHORBAKETAL K]	> 50 µM	> 50 µM	> 50 µM	> 50 µM
CC(C)=CCC/C(C)=C/[C@@H]1CC(C)=C[C@]2(C=C(C=O)[C@H]3CC(=O)C(C)=C[C@H]3O2)O1 [PHORBAKETAL I]	9 µM	22 µM	12.8 µM	22.3 µM
O=c1[nH]cc(F)c(=O)[nH]1 [FLUOROURACIL]			50 µM	
CC(=O)O[C@@H]1C[C@@H]2C(C=O)=C[C@]3(C=C(C)C[C@@H](/C=C(\C)CCC=C(C)C)O3)O[C@@H]2C=C1C [PHORBAKETAL J]	> 50 µM	> 50 µM	> 50 µM	> 50 µM
Nc1ccn([C@@H]2O[C@H](CO)[C@@H](O)C2(F)F)c(=O)n1 [GEMCITABINE]		3 µM		
CO[C@H]1C[C@@H]2CC[C@@H](C)[C@@](O)(O2)C(=O)C(=O)N2CCCC[C@H]2C(=O)O[C@H]([C@H](C)C[C@@H]2CC[C@@H](OC(=O)C(C)(CO)CO)[C@H](OC)C2)CC(=O)[C@H](C)/C=C(\C)[C@@H](O)[C@@H](OC)C(=O)[C@H](C)C[C@H](C)/C=C/C=C/C=C/1C [TEMSIROLIMUS]	0.5 µM			
